pIC50: −log10 of the molar value.
target: T1, 3',5'-cyclic-AMP phosphodiesterase 4D (Homo sapiens, UniProt Q08499); experiment: Inhibition of human PDE4D2 catalytic domain (86 to 413 residues) expressed in Escherichia coli strain BL21 using [3H]cAMP as substrate after 15 mins by liquid scintillation counter analysis
T1 sequence (Q08499 whole entry, the tested form may be a part): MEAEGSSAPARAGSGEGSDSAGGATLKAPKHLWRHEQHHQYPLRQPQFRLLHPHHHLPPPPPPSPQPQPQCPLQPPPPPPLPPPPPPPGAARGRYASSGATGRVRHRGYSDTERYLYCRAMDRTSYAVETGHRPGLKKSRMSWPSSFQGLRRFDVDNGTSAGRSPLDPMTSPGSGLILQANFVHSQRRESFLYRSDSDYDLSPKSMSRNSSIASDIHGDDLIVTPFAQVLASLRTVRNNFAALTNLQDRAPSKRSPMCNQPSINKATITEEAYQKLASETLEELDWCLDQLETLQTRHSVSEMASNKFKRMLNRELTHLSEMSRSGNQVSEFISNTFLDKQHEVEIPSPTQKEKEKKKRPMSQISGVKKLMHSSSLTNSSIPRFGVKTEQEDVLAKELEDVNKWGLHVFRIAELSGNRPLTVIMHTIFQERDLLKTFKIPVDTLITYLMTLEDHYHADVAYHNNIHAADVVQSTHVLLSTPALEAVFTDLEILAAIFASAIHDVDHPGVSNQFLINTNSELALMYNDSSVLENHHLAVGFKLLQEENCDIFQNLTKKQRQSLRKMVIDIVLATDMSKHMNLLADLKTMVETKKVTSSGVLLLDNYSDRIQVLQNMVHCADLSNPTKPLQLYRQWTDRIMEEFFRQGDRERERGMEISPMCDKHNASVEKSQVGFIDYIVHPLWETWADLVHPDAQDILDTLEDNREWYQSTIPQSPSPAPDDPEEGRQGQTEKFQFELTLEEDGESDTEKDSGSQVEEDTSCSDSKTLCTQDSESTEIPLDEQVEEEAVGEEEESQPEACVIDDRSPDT

pIC50 | SMILES
7.05 | COc1ccc(C2(c3ccc(OC)cc3)c3cc(O)ccc3-c3cccc(C#Cc4ccc(O)cc4)c32)cc1
5.92 | Oc1ccc(C#Cc2ccc(O)c3c2C(c2ccc(O)cc2)(c2ccc(O)cc2)c2cc(O)ccc2-3)cc1
6.00 | O=C1C=CC(=C(c2ccc(O)cc2)c2c(-c3ccc(O)cc3)ccc(CO)c2C#Cc2ccc(O)cc2)C=C1
6.70 | OCc1ccc2c(c1C#Cc1ccc(O)cc1)C(c1ccc(O)cc1)(c1ccc(O)cc1)c1cc(O)ccc1-2
8.00 | COc1ccc(C2(c3ccc(OC)cc3)c3cc(O)ccc3-c3ccc(C=O)c(C#Cc4ccc(O)cc4)c32)cc1

target: T1, 3',5'-cyclic-AMP phosphodiesterase 4D; experiment: Inhibition of PDE4D2 (unknown origin) by preincubated for 30 mins before substrate addition and measured after 60 mins by IMAP TR-FRET phosphodiesterase evaluation assay
Method in brief: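 Purchased PDE4D2 at 5.0 pg/μL in IMAP buffer (10 mM Tris pH 7.2, 10 mM MgCl2, 0.05% NaN3, 1 mM DTT, 0.1% phosphate-free BSA). Compound or vehicle preincubated 30 min at RT, then FAM-cAMP added (200 nM final), 60 min at RT. Stopped with IMAP Tb binding reagent, 60 min at RT, fluorescence read. IC50 by four-parameter nonlinear fit, three independent replicates.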

pIC50 | SMILES
4.53 | COCc1cc(O)c2c(c1C#Cc1ccc(O)cc1)C(c1ccc(O)cc1)(c1ccc(O)cc1)c1cc(O)ccc1-2
< 4.52 | COc1ccc(-c2c3ccc(OC)cc3c3c4c(ccc(-c5ccc(O)cc5)c24)[C@@H](c2ccc(O)cc2)OC3=O)cc1
5.55 | COCc1ccc2c(c1C#Cc1ccc(O)cc1)C(c1ccc(OC)cc1)(c1ccc(OC)cc1)c1cc(O)ccc1-2
4.49 | COc1ccc([C@@]2(c3ccc(O)cc3)c3cc(O)ccc3-c3ccc(CO)c(C#Cc4ccc(O)cc4)c32)cc1
4.47 | COCc1ccc2c(c1C#Cc1ccc(O)cc1)[C@](c1ccc(O)cc1)(c1ccc(OC)cc1)c1cc(O)ccc1-2
4.63 | COCc1ccc2c(c1C#Cc1ccc(O)cc1)C(c1ccc(O)cc1)(c1ccc(O)cc1)c1cc(O)ccc1-2
4.71 | COc1ccc([C@@]2(c3ccc(O)cc3)c3cc(O)ccc3-c3ccc(C)c(C#Cc4ccc(O)cc4)c32)cc1
4.86 | COc1ccc(-c2c3ccc(OC)cc3c3c4c(ccc(-c5ccc(O)cc5)c24)C(=O)O[C@H]3c2ccc(O)cc2)cc1
5.27 | COc1ccc(C2(c3ccc(OC)cc3)c3cc(O)ccc3-c3ccc(CO)c(C#Cc4ccc(O)cc4)c32)cc1
4.61 | COc1ccc(C2(c3ccc(OC)cc3)c3cc(O)ccc3-c3ccc(C)c(C#Cc4ccc(O)cc4)c32)cc1

Reference: ChEMBL document CHEMBL4339243, “Molecular Networking Reveals the Chemical Diversity of Selaginellin Derivatives, Natural Phosphodiesterase-4 Inhibitors from Selaginella tamariscina” (J Nat Prod, 2019)
